The values that follow come from PubChem BioAssay.

As a reminder, the viability is a read-out of living cells in per cent, often relative to untreated cells. One may read the inhibition as the change of the read-out against control, counted positive when it falls.

A short description of test [1]: Her2 expression decrease, cell viability multiplex – SKBR3 breast tumor cells, AlphaScreen, ATP viability, primary screen (AID 461;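 active = Her2 level under about 52% in both replicate screens, with viability over 70% of control, limit read from the data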;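 for Her2 level: lower value means less Her2 protein in the cells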;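 for viability: percent of carrier control wells set as 100% viability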). The note with it: SKBR3 Her2 protein level, 18-24 h, measured here: SKBR3 viability, ATP luminescence, at 10 µM. Background: Bead proximity is the source of the signal in Alpha formats.
In test [2] the target is Receptor tyrosine-protein kinase erbB-2 (Homo sapiens) (UniProt P04626). The description is as above. The following applies: 18-24 h, at 10 µM, stronger effect = lower value.
Chain of Receptor tyrosine-protein kinase erbB-2 (Homo sapiens) (P04626 whole entry, looked up): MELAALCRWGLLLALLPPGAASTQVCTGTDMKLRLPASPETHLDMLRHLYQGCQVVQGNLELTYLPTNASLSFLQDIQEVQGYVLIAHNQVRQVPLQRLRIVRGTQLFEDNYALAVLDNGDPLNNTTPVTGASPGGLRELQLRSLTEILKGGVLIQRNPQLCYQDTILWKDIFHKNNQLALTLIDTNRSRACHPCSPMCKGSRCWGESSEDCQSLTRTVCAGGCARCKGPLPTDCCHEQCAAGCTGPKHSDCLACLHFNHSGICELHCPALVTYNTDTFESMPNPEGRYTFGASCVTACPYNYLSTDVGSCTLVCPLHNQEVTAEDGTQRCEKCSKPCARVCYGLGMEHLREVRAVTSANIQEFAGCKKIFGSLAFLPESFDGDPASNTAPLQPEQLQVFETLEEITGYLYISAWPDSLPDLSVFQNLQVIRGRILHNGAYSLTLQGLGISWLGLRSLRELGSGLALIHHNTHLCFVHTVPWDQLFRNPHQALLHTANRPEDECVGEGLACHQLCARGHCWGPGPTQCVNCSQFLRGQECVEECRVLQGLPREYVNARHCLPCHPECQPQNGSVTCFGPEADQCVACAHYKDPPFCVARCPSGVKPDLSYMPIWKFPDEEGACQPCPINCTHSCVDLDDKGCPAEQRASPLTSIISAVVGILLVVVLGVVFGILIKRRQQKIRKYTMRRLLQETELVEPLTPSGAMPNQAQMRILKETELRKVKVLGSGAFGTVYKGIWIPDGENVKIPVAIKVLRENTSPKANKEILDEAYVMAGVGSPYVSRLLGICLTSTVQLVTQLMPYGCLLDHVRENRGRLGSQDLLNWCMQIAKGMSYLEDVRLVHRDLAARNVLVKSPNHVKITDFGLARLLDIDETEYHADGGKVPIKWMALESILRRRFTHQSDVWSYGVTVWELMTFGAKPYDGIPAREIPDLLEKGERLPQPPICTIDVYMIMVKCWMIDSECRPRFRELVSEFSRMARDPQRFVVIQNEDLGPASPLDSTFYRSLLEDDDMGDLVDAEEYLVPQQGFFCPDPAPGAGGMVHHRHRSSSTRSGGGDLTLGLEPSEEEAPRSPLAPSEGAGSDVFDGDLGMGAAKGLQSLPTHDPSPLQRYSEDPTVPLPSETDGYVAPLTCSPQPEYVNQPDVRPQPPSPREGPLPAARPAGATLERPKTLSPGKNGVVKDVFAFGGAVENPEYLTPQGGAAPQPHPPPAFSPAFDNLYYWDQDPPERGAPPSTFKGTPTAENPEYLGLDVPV
The nature of test [3]: reduced viability of SK-BR-3 breast cancer cells – cell-based, 24 h, human, pilot screen (AID 572;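 active = viability at or below 10% of carrier control in both of two separate runs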;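 note: compound exposure lasted between 18 and 24 h rather than exactly 24 h; 100% = carrier-treated control wells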). The note with it: SK-BR-3 viability, CellTiter-Glo luminescence, at 10 µM, stronger effect = lower value. Background: ATP-based viability assays read luminescence as a measure of living cells.
Test [4] can be described thus: HUVEC growth inhibition – cell-based, human, primary screen (AID 575;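 active = viability at or below 30% in both replicate assays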;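 note: 100% = median of untreated cell wells with 0.1% DMSO on each plate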). The following applies: HUVEC proliferation, CellTiter-Glo luminescence, 72 h; at 10 µM; stronger effect = lower value. Put shortly:
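material = primary HUVEC, no more than 12 passages | input = 1250 cells per well | controls = vehicle and MePR control wells | measured by = CTG luminescence | times = 72 h compound incubation | format = collagen-coated 384-well format | read-out = % viability vs DMSO wells | doses = single 10 µM dose, 0.1% DMSO, from 5x medium stock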

A short description of test [5]: H69AR cell proliferation blockers – human, duplicate replicates, primary screen (AID 580;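 active = viability at or under a set limit in both replicates, limit being median viability minus 3 SD, cut at about 48% in these data, passing the limit was not always enough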;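 note: 100% = mean luminescence of untreated wells and 0% = no signal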). The following applies: H69AR lung tumor cells viability, ATP luminescence, 72 h; at 10 µM; stronger effect = lower value.
The nature of test [6]: MRP1 drug-resistance reversers in H69AR cells – cell-based, doxorubicin co-treatment, pilot screen (AID 601). The following applies: CellTiter-Glo, 72 h, at 10 µM; for differential viability (reversal): stronger effect = higher value.
A short description of test [7]: yeast transport mutant growth inhibition pilot in 384-well plates, post-Golgi transport modulator project (AID 636; in the data active = inhibition above about 31%). The following applies: absorbance 615 nm, about 18 h, stronger effect = higher value.
A short description of test [8]: growth suppression of yeast trafficking mutant, preliminary HTS, modulators of trafficking downstream of Golgi apparatus project, 1536-format plate, OD 615 nm (AID 637; in the data active = inhibition above about 30%). The following applies: yeast transport mutant growth, absorbance 615 nm, 18 h; stronger effect = higher value.
Setting [9] is: H69AR cells + 2 uM doxorubicin, measured here: viability with 2 uM doxorubicin, stronger effect = lower value.
Where [10] appears, read: H69AR cells, compound alone cytotoxicity.

Active and inactive are the calls of the source.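 Rule for the calls, unless noted: active = viability loss from added drug above about 55%, and viability with drug at most 40%, in both replicates (limit read from the data, passing the limit was not always enough); inconclusive = both conditions met in only one replicate; inactive = neither replicate meets both conditions.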

`CCn1c(CCNC(=O)c2cccs2)nnc1SCC(=O)c1ccc(OC)cc1`: the viability in test [1] is 106%; in test [3], 106% (inactive); in test [4] it was 95.7% (inactive); in test [5] it was 97.4% (inactive); in test [6] (setting [9]), 103%; in test [6] (setting [10]), 97.4%. The Her2 level in test [2] is 138% (inactive). Moreover, in test [6] (H69AR cells + 2 uM doxorubicin), the differential viability (reversal) is -5.32% (inactive). The inhibition was -1.71% (inactive) in test [7] and -0.33% (inactive) in test [8].

For `Cc1cccc(NC(=O)c2cc3ccccc3o2)c1`, the viability in test [1] was 142%; in test [3], 142% (inactive); in test [4] it was 75.8% (inactive); in test [5] it was 86.3% (inactive); in test [6] (setting [9]), 78.1%; in test [6] (setting [10]), 86.3%. For the same molecule, the Her2 level in test [2] is 114% (inactive). Further, the differential viability (reversal) in test [6] (H69AR cells + 2 uM doxorubicin) is 8.2% (inactive). Further, the inhibition in test [7] was -7.4% (inactive); in test [8], -1.27% (inactive).

In the case of `Cc1ccccc1C(=O)NC1CCN(Cc2nnnn2Cc2ccccc2)CC1`, the viability was 93.5% in test [1]; 93.5% (inactive) in test [3]; 91.3% (inactive) in test [4]; 98.2% (inactive) in test [5]; 95.6% in test [6] (setting [9]); 98.2% in test [6] (setting [10]). Also, in test [2], the Her2 level was 78% (inactive). In test [6] (H69AR cells + 2 uM doxorubicin), the differential viability (reversal) was 2.56% (inactive). The values for the inhibition in test [7] and in test [8] were -4.46% (inactive) and 3.49% (inactive), respectively.

With `CC(C)(C)NC(=O)C(c1ccco1)N(C(=O)Cn1nnc(-c2ccc(F)cc2)n1)c1ccccc1` (stereo not given), the viability is 89.5% in test [1]; 89.5% (inactive) in test [3]; 101% (inactive) in test [4]; 102% (inactive) in test [5]; 98.4% in test [6] (setting [9]); 102% in test [6] (setting [10]). Also, the Her2 level in test [2] was 80% (inactive). Moreover, in test [6] (H69AR cells + 2 uM doxorubicin), the differential viability (reversal) is 3.25% (inactive). Further, the inhibition in test [7] was -0.92% (inactive); in test [8], 0% (inactive).

As to `CC1(C)CC(=O)C(C=NCc2ccc3c(c2)OCO3)=C(O)C1`, the viability is 104% in test [1]; 104% (inactive) in test [3]; 96.6% (inactive) in test [4]; 91.3% (inactive) in test [5]; 86.3% in test [6] (setting [9]); 91.3% in test [6] (setting [10]). For the same molecule, the Her2 level in test [2] was 95.5% (inactive). In addition, the differential viability (reversal) in test [6] (H69AR cells + 2 uM doxorubicin) was 5% (inactive). In addition, the inhibition in test [7] was 0.65% (inactive); in test [8], -4.92% (inactive).

Consider `CC1CCCN(c2ccc(C(=O)NCc3cccs3)cn2)C1` (stereo not given), for which the viability in test [1] was 98.5%; in test [3], 98.5% (inactive); in test [4], 96.1% (inactive); in test [5], 82.8% (inactive); in test [6] (setting [9]) it was 77.9%; in test [6] (setting [10]), 82.8%. Besides, the Her2 level in test [2] is 89.5% (inactive). In addition, the differential viability (reversal) in test [6] (H69AR cells + 2 uM doxorubicin) was 4.85% (inactive). In addition, the inhibition was -0.91% (inactive) in test [7] and -2.86% (inactive) in test [8].

For `Cc1ccc(S(=O)(=O)NCCNC(=O)C2CCCNC2=O)cc1` (stereo not given), the viability in test [1] is 93.5%; in test [3] it was 93.5% (inactive); in test [4] it was 103% (inactive); in test [5], 105% (inactive); in test [6] (setting [9]), 92.9%; in test [6] (setting [10]) it was 105%. In addition, in test [2], the Her2 level was 86.5% (inactive). In addition, the differential viability (reversal) in test [6] (H69AR cells + 2 uM doxorubicin) is 12% (inactive). Moreover, the values for the inhibition in test [7] and in test [8] were -4.67% (inactive) and 1.8% (inactive), respectively.

As for `COc1cc(NC(=O)c2ccc(COCC(F)(F)F)o2)cc(OC)c1OC`, the viability in test [1] was 95%; in test [3], 95% (inactive); in test [4] it was 92.8% (inactive); in test [5] it was 99.6% (inactive); in test [6] (setting [9]), 79.5%; in test [6] (setting [10]), 99.6%. The Her2 level in test [2] was 84% (inactive). The differential viability (reversal) in test [6] (H69AR cells + 2 uM doxorubicin) is 20.1% (inactive). Besides, the inhibition in test [7] is -1.45% (inactive); in test [8], 2.58% (inactive).

With `O=C(CSc1nnnn1C1CCCC1)NCc1ccc2c(c1)OCO2`, the viability was 86% in test [1]; 86% (inactive) in test [3]; 93.7% (inactive) in test [4]; 102% (inactive) in test [5]; 98.6% in test [6] (setting [9]); 102% in test [6] (setting [10]). The Her2 level in test [2] is 89% (inactive). Moreover, the differential viability (reversal) in test [6] (H69AR cells + 2 uM doxorubicin) is 3.33% (inactive). Besides, the inhibition was -6.22% (inactive) in test [7] and 2.46% (inactive) in test [8].

Regarding `CS(=O)(=O)N1CCc2cc(C(=O)N3CCCCC3)ccc21`, the viability in test [1] is 89.5%; in test [3], 89.5% (inactive); in test [4], 99.8% (inactive); in test [5], 96.6% (inactive); in test [6] (setting [9]), 88.5%; in test [6] (setting [10]), 96.6%. Further, in test [2], the Her2 level was 89% (inactive). Also, in test [6] (H69AR cells + 2 uM doxorubicin), the differential viability (reversal) was 8.06% (inactive). The results for the inhibition in test [7] and in test [8] were -3.42% (inactive) and 1.75% (inactive), respectively.

`Cc1cc(C(=O)Nc2sc3c(c2C#N)CCCCC3)cs1`: the viability in test [1] is 91.5%; in test [3], 91.5% (inactive); in test [4], 76.6% (inactive); in test [5], 77.1% (inactive); in test [6] (setting [9]), 81.7%; in test [6] (setting [10]), 77.1%. The Her2 level in test [2] was 92.5% (inactive). For the same molecule, the differential viability (reversal) in test [6] (H69AR cells + 2 uM doxorubicin) was -4.53% (inactive). For the same molecule, the inhibition is -3.47% (inactive) in test [7] and -4.1% (inactive) in test [8].

With `CCOC(=O)n1c(SCC(=O)N(CC)CC)nc2ccccc21`, the viability in test [1] was 118%; in test [3] it was 118% (inactive); in test [4] it was 105% (inactive); in test [5] it was 101% (inactive); in test [6] (setting [9]) it was 85.7%; in test [6] (setting [10]), 101%. For the same molecule, the Her2 level in test [2] is 97.5% (inactive). In test [6] (H69AR cells + 2 uM doxorubicin), the differential viability (reversal) is 15.7% (inactive). Also, the inhibition in test [7] was -3.51% (inactive); in test [8], 1.11% (inactive).

As to `O=C(Nc1ccc(SC(F)F)cc1)c1ccc2nccnc2c1`, the viability is 91.5% in test [1]; 91.5% (inactive) in test [3]; 67% (inactive) in test [4]; 92.1% (inactive) in test [5]; 89.4% in test [6] (setting [9]); 92.1% in test [6] (setting [10]). The Her2 level in test [2] was 77.5% (inactive). Besides, the differential viability (reversal) in test [6] (H69AR cells + 2 uM doxorubicin) was 2.67% (inactive). Moreover, the inhibition in test [7] is -2.53% (inactive); in test [8], -2.54% (inactive).

In the case of `Cc1ccc(-c2nc(N)n(C(=O)c3cccnc3)n2)cc1`, the viability in test [1] is 86.5%; in test [3] it was 86.5% (inactive); in test [4] it was 95.1% (inactive); in test [5] it was 105% (inactive); in test [6] (setting [9]) it was 85.7%; in test [6] (setting [10]), 105%. The Her2 level in test [2] is 87.5% (inactive). Further, the differential viability (reversal) in test [6] (H69AR cells + 2 uM doxorubicin) is 19.1% (inactive). Further, the inhibition in test [7] was -3.08% (inactive); in test [8], 0.33% (inactive).
